# Assay results taken from BindingDB's records for doi:10.1021/jm9708588 (National University of Singapore, 1998).
# Columns and labels:
# [1] = molecular target: T1, Muscarinic acetylcholine receptor M1 (Rattus norvegicus, UniProt P08482); experiment: Binding affinity to Muscarinic acetylcholine receptor M1 by measuring its ability to displace [3H]pirenzepine from rat cerebral cortex
# T1 sequence (P08482 whole entry): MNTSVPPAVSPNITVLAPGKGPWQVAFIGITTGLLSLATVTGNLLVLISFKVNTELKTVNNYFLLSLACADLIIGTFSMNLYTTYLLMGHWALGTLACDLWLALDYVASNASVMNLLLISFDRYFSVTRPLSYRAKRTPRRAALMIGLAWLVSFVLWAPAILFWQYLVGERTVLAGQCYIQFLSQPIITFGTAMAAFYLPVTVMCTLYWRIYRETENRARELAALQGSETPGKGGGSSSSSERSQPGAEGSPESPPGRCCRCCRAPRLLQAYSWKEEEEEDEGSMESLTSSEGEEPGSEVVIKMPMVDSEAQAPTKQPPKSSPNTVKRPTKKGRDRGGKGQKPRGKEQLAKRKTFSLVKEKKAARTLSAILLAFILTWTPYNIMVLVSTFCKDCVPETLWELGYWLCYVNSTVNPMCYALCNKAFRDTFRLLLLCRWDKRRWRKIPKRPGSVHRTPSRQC
# [2] = The compound was evaluated for its ability to inhibit [3H]NMS binding to Muscarinic acetylcholine receptor in heart
# [3] = molecular target: Muscarinic acetylcholine receptor M3 (Rattus norvegicus, UniProt P08483); experiment: Binding affinity to Muscarinic acetylcholine receptor M3 by measuring its ability to displace [3H]N-methylscopolamine binding in rat submandibulary gland
# In short: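 Rat submandibulary gland membranes prepared in Na+/Mg2+ HEPES buffer pH 7.4. Nonspecific binding defined with 1 μM (±)-QNB. Pellet obtained by centrifugation and counted by scintillation. Triplicate determinations. Ki derived from IC50 by Cheng–Prusoff.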
# Muscarinic acetylcholine receptor M3, sequence (P08483 whole entry): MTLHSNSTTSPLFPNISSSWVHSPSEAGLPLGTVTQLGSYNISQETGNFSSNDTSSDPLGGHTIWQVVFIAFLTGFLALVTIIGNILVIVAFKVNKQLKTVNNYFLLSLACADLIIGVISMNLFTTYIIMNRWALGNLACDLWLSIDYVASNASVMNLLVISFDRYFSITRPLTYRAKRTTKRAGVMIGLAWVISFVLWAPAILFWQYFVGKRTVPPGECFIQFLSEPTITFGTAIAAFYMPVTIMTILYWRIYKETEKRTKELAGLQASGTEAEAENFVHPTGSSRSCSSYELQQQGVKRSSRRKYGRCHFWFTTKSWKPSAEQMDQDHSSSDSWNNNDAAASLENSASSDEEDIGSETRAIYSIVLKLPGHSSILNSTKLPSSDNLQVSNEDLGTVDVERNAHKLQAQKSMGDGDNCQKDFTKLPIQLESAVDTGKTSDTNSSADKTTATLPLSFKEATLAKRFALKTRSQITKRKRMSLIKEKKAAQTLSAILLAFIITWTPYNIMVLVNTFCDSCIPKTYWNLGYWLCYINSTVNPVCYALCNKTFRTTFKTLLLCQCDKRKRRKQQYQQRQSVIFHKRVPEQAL
Compound,Ki [1] [µM],Ki [2] [µM],Ki [3] [µM]
O=C1CCCN1CC#CCN1CCCC1 [1-[4-(2-oxo-pyrrolidin-1-yl)-but-2-ynyl]-pyrrolidinium],0.63,,
CN1CCC(=NO)CC1,501,,
CCC#CCON=C1CC2CCC(C1)N2C,5.01,63.1,
CON=C1CC2CCC(C1)N2C,999,,
C#CCCCON=C1CCN(C)CC1,7.94,,
CC#CCCON=C1CCN(C)CC1,1.99,,
CCC#CCON=C1CCN(C)CC1,3.98,,
CC#CCON=C1CC2CCC(C1)N2C,0.501,,
C#CCCCON=C1CC2CCC(C1)N2C,0.63,,
CC#CCON=C1CCN(C)CC1,3.98,,
CC#CCCON=C1CC2CCC(C1)N2C,0.794,,
C[N+](C)(C)CC#CCOC(=O)Nc1cccc(Cl)c1 [McN-A-343],5.01,,2.51
C#CC(CC)ON=C1CC2CCC(C1)N2C (stereo unspecified),0.316,,
CON=C1CCN(C)CC1,50.1,,
C#CCON=C1CCN(C)CC1,50.1,,
C#CC(CC)ON=C1CCN(C)CC1 (stereo unspecified),6.3,,
C#CCCON=C1CC2CCC(C1)N2C,1.58,,
C#CC(C)ON=C1CC2CCC(C1)N2C (stereo unspecified),9.99,,
CN1C2CCC1CC(=NO)C2,501,,
C#CCC(C)ON=C1CCN(C)CC1 (stereo unspecified),3.16,,
C#CCON=C1CC2CCC(C1)N2C,1.25,,
C#CC(C)ON=C1CCN(C)CC1 (stereo unspecified),5.01,,
C#CCCON=C1CCN(C)CC1,1.58,,
C#CCC(C)ON=C1CC2CCC(C1)N2C (stereo unspecified),0.1,,
